Active and inactive are the calls of the source. No cut-off for these calls is given here.
Tests used:
T-24 [1] = experiment: Cell cycle arrest in human T24 cells assessed as accumulation at S/G2 phase at 1 to 10 uM after 48 hrs by propidium iodide staining based FACS analysis; assay type: functional
Outline: (§1)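 Cells treated with 1−10 μM for 48 h, trypsinized, and fixed in 70% ethanol. Stained with 50 μg/mL propidium iodide and phase distribution analyzed by flow cytometry. Mean ± SD from three independent measurements.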

T-24 [2] = experiment: Cell cycle arrest in human T24 cells assessed as accumulation at sub-G1 phase at 1 to 10 uM after 48 hrs by propidium iodide staining based FACS analysis; assay type: functional; outline: as §1
J82 [3] = experiment: Cell cycle arrest in human J82 cells assessed as accumulation at G1 phase at 1 uM after 48 hrs by propidium iodide staining based FACS analysis (reference value: 42.29 %); assay type: functional; outline: as §1
J82 [4] = experiment: Cell cycle arrest in human J82 cells assessed as accumulation at S phase at 1 uM after 48 hrs by propidium iodide staining based FACS analysis (reference value: 46.79 %); assay type: functional; outline: as §1
J82 [5] = experiment: Cell cycle arrest in human J82 cells assessed as accumulation at G2 phase at 1 uM after 48 hrs by propidium iodide staining based FACS analysis (reference value: 10.92 %); assay type: functional; outline: as §1
J82 [6] = experiment: Cell cycle arrest in human J82 cells assessed as accumulation at G1 phase at 5 uM after 48 hrs by propidium iodide staining based FACS analysis (reference value: 42.29 %); assay type: functional; outline: as §1
J82 [7] = experiment: Cell cycle arrest in human J82 cells assessed as accumulation at G2 phase at 10 uM after 48 hrs by propidium iodide staining based FACS analysis (reference value: 10.92 %); assay type: functional; outline: as §1
DU-145 = experiment: Antiproliferative activity against human DU145 cells harboring p53 mutant by MTT assay; assay type: functional, cell-based
Outline: (§2)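 Cell lines cultured in RPMI 1640 with 10% FBS. Viability read by MTT (5 mg/mL, 4 h at 37 °C), with formazan dissolved in DMSO and absorbance taken at 490 nm. Viability (%) = A490 treated / A490 control × 100. IC50 taken from dose-response curves, from three independent experiments each run in triplicate.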

PC-3 = experiment: Antiproliferative activity against p53 null human PC3 cells by MTT assay; assay type: functional, cell-based; outline: as §2
LNCaP = experiment: Antiproliferative activity against human LNCAP cells harboring wild type p53 by MTT assay; assay type: functional, cell-based; outline: as §2
T-24 [8] = experiment: Antiproliferative activity against human T24 cells harboring scRNA after 48 hrs by MTT assay; assay type: functional, cell-based
Outline: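 T24 cells pre-exposed to p53-siRNA or scrambled RNA for 24 h, then treated with a concentration series for 48 h. Proliferation measured by MTT read at 490 nm, expressed as % of control absorbance.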

T-24 [9] = experiment: Cell cycle arrest in human T24 cells assessed as effect on CDK4 expression up to 10 uM after 24 hrs by Western blot analysis; assay type: functional, cell-based
Outline: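 T24 cells, 3 × 10^5 per well, grown to 85−95% confluence, then exposed to 0−10 μM for 24 h. Whole-cell extracts in sample buffer run on SDS-polyacrylamide gels and transferred to nitrocellulose. Blots probed with primary antibodies and AP-linked anti-rabbit IgG, detected by ECL. Blots stripped and reprobed for β-actin as loading control.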

T-24 [10] = experiment: Induction of apoptosis in human T24 cells assessed as increase in bim level up to 10 uM after 24 hrs by Western blot analysis; assay type: functional, cell-based
Outline: (§3)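 T24 cells (3 × 10^5 per well) grown to 85–95% confluence, then exposed 24 h to 0–10 μM. Whole-cell extracts run on SDS-PAGE and blotted to nitrocellulose. Probed with the indicated antibodies and AP-linked anti-rabbit IgG, with ECL detection. Blots stripped and reprobed for β-actin as loading control.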

T-24 [11] = experiment: Induction of apoptosis in human T24 cells assessed as increase in bax level up to 10 uM after 24 hrs by Western blot analysis; assay type: functional, cell-based; outline: as §3
[12] = target: Cellular tumor antigen p53 (Homo sapiens) (UniProt P04637); experiment: Induction of phospho-p53 accumulation in human T24 cells assessed as disruption of Bak-Bcl-xl interaction up to 10 uM by coimmunoprecipitation assay; assay type: cell-based
HepG2 = experiment: Antiproliferative activity against human HepG2 cells by MTT assay; assay type: functional, cell-based; outline: as §2
MGC-803 = experiment: Antiproliferative activity against human MGC803 cells by MTT assay; assay type: functional, cell-based; outline: as §2
HeLa = experiment: Antiproliferative activity against human HeLa cells by MTT assay; assay type: functional, cell-based; outline: as §2
Mus musculus = experiment: Toxicity in BALB/C nude mouse xenografted with human HepG2 cells assessed as effect on food consumption at 6 to 12 mg/kg, ip administered every 2 days for 16 days; assay type: organism-based; details: in vivo
Outline: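 Male BALB/C nude mice with HepG2 flank xenografts, n = 6/group. Given ip 6 or 12 mg/kg every 2 days in 5% DMSO/saline; vehicle and HCPT 6 mg/kg as controls. Clinical signs, food intake and body weight monitored; tumour size and weight measured three times weekly.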

T-24 [13] = experiment: Effect on light absorption in human T24 cells up to 10 uM after 1 hr at 490 nanometer; assay type: functional, cell-based
Outline: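 T24 cells treated at 1−10 μM for 1 h, then absorbance read at 490 nm to check for interference with the MTT read-out.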

T-24 [14] = experiment: Induction of membrane disruption in human T24 cells at 1 to 10 uM after 1 hr by propidium iodide staining based FACS analysis; assay type: functional, cell-based
Outline: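 T24 cells exposed 1 h to 1–10 μM, then trypsinised and washed in PBS. Resuspended in 50 μg/mL propidium iodide in PBS and analysed immediately by flow cytometry with a 488 nm argon laser.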

T-24 [15] = experiment: Effect on cell cycle distribution in human T24 cells assessed as live cells at 1 uM after 1 hr by Annexin V-FITC/propidium iodide staining based FACS analysis (reference value: 98.3%); assay type: functional
T-24 [16] = experiment: Effect on cell cycle distribution in human T24 cells assessed as early apoptotic cells at 5 uM after 1 hr by Annexin V-FITC/propidium iodide staining based FACS analysis relative to control; assay type: functional
T-24 [17] = experiment: Effect on cell cycle distribution in human T24 cells assessed as late apoptotic cells at 5 uM after 1 hr by Annexin V-FITC/propidium iodide staining based FACS analysis relative to control; assay type: functional
T-24 [18] = experiment: Effect on cell cycle distribution in human T24 cells assessed as live cells at 10 uM after 1 hr by Annexin V-FITC/propidium iodide staining based FACS analysis (reference value: 98.3%); assay type: functional
T-24 [19] = experiment: Effect on cell cycle distribution in human T24 cells assessed as early apoptotic cells at 10 uM after 1 hr by Annexin V-FITC/propidium iodide staining based FACS analysis relative to control; assay type: functional
T-24 [20] = experiment: Effect on p53 protein expression in human T24 cells up to 10 uM after 24 hrs by Western blot analysis; assay type: functional, cell-based; outline: as §3
T-24 [21] = experiment: Induction of apoptosis in human T24 cells assessed as live cells at 5 uM by Annexin V-FITC/propidium iodide based flow cytometric analysis (reference value: 89.5%); assay type: functional
T-24 [22] = experiment: Induction of apoptosis in human T24 cells assessed as late apoptotic cells at 5 uM by Annexin V-FITC/propidium iodide based flow cytometric analysis (reference value: 0.193%); assay type: functional
T-24 [23] = experiment: Induction of apoptosis in human T24 cells assessed as necrotic cells at 10 uM by Annexin V-FITC/propidium iodide based flow cytometric analysis (reference value: 8.53%); assay type: functional

Sequence of Cellular tumor antigen p53 (Homo sapiens) (P04637 whole entry, looked up): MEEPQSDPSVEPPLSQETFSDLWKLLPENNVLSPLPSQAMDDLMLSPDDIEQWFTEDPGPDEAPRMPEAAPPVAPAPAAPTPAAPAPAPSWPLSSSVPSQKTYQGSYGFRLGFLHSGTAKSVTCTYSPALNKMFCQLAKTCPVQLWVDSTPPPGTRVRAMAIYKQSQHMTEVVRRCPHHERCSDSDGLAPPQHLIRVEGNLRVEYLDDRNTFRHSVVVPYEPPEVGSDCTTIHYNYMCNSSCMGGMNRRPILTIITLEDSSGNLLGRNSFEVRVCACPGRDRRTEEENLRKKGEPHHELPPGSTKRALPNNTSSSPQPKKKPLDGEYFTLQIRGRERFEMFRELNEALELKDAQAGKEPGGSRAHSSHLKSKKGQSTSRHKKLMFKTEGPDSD

How did the Activity (T-24 [1]) turn out when `CN(C)CCNc1nn2c(=O)c3cc(Br)ccc3nc2c2ccccc12` was run?
Its Activity is “Active”.

And the Activity (T-24 [2])?
Its Activity is “Active”.

And the Activity (J82 [3])?
Its Activity is 48.49%.

What about the Activity (J82 [4]) of the same compound?
The Activity was 39.51%.

And the Activity (J82 [5])?
Its Activity is 12%.

What about the Activity (J82 [6]) of the same compound?
Its Activity is 17.78%.

And the Activity (J82 [7])?
Its Activity is 23.67%.

And the Activity (DU-145)?
Its Activity is “inactive”.

And the Activity (PC-3)?
The Activity was “inactive”.

And the Activity (LNCaP)?
The Activity was “Active”.

What about the Activity (T-24 [8]) of the same compound?
Its Activity is “Dose-dependent effect”.

And the Activity (T-24 [9])?
The Activity was “inactive”.

What about the Activity (T-24 [10]) of the same compound?
Its Activity is “Active”.

And the Activity (T-24 [11])?
The Activity was “Active”.

What about the Activity [12] of the same compound?
The Activity was “Active”.

What about the IC50 (HepG2) of the same compound?
Its IC50 is 3.8 µM.

What about the IC50 (MGC-803) of the same compound?
Its IC50 is 4.29 µM.

And the IC50 (HeLa)?
Its IC50 is 6.1 µM.

What about the Activity (Mus musculus) of the same compound?
The Activity was “Non-Toxic”.

And the Activity (T-24 [13])?
The Activity was “inactive”.

What about the Activity (T-24 [14]) of the same compound?
The Activity was “inactive”.

And the Activity (T-24 [15])?
Its Activity is 93.5%.

What about the Activity (T-24 [16]) of the same compound?
Its Activity is 0%.

And the Activity (T-24 [17])?
The Activity was 0%.

What about the Activity (T-24 [18]) of the same compound?
Its Activity is 86.6%.

What about the Activity (T-24 [19]) of the same compound?
Its Activity is 0%.

And the Activity (T-24 [20])?
Its Activity is “inactive”.

And the Activity (T-24 [21])?
The Activity was 62.8%.

And the Activity (T-24 [22])?
The Activity was 10.2%.

And the Activity (T-24 [23])?
Its Activity is 8.1%.
